Reference: ChEMBL document CHEMBL3124865, “Sulfur rich 2-mercaptobenzothiazole and 1,2,3-triazole conjugates as novel antitubercular agents” (2014)
In brackets after ≈: the same amount, converted by molar mass.

Tested on: Mycobacterium tuberculosis
Assay: Bactericidal activity against Mycobacterium tuberculosis H37Rv after 20 days
Assay type: functional
Conditions: 480 h
How it was run: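 After the microdilution MIC run, 0.02 mL of H37Rv suspension from wells at MIC and higher concentrations was plated on 7H10 agar (7H11 also named). Viable counts were taken after 20 days at 37 °C. MBC is the lowest concentration that cut viable counts by at least 99% versus compound-free wells.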

Going from `Clc1cccc(-n2cc(CSc3nc4ccccc4s3)nn2)c1` to `O=[N+]([O-])c1cccc(-n2cc(CSc3nc4ccccc4s3)nn2)c1`, the MBC falls from greater than 64 µg/mL to 64 µg/mL (≈ 173 µM).

`O=[N+]([O-])c1ccc(-n2cc(CSc3nc4ccccc4s3)nn2)cc1` and `CC1(C)O[C@H]2OC(Cn3cc(CSc4nc5ccccc5s4)nn3)[C@@H]3OC(C)(C)O[C@@H]3[C@@H]2O1` (stereo partly drawn) are the same in MBC: 32 µg/mL (≈ 86.6 µM) for the first, 32 µg/mL (≈ 65.2 µM) for the second.

Tested on: Mycobacterium tuberculosis
Assay: Antimycobacterial activity against Mycobacterium tuberculosis
Assay type: functional
Conditions: not given
How it was run: (§1)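 M. tuberculosis H37Rv in broth microdilution. Compounds were first screened at one fixed concentration in triplicate, and actives went on to MIC determination. Plates were incubated 2–3 weeks at 37 °C in a CO₂ incubator. MIC was read visually as the absence of growth turbidity.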

`CC1COC2(CCN(c3nc(=O)c4cc(C(F)(F)F)cc([N+](=O)[O-])c4s3)CC2)O1` (stereo not drawn) showed an MIC of 0.001 µg/mL (≈ 0.00232 µM).

Tested on: Mycobacterium tuberculosis
Assay: Antimycobacterial activity against Mycobacterium tuberculosis H37Rv after 2 to 3 weeks by broth microdilution assay
Assay type: functional
Conditions: not given
How it was run: as §1

`O=C(CSc1nc2ccccc2s1)N1CCOCC1` and `O=C(CSc1nc2ccccc2s1)N1CCCC1` cannot be ordered by MIC: less than 128 µg/mL for the first, less than 128 µg/mL for the second.

`O=C(CSc1nc2ccccc2s1)N1CCCCC1` and `O=C(CSc1nc2ccccc2s1)N1CCSCC1` cannot be ordered by MIC: less than 128 µg/mL for the first, 64 µg/mL (≈ 206 µM) for the second.

`O=C(C(=O)N1CCCC1)c1c[nH]c2ccccc12` and `O=C(C(=O)N1CCCCC1)c1c[nH]c2ccccc12` cannot be ordered by MIC: less than 128 µg/mL for the first, less than 128 µg/mL for the second.

`Clc1ccccc1-n1cc(CSc2nc3ccccc3s2)nn1` and `Cc1ccccc1-n1cc(CSc2nc3ccccc3s2)nn1` cannot be ordered by MIC: 16 µg/mL (≈ 44.6 µM) for the first, less than 128 µg/mL for the second.

`Clc1cccc(-n2cc(CSc3nc4ccccc4s3)nn2)c1` and `O=[N+]([O-])c1cccc(-n2cc(CSc3nc4ccccc4s3)nn2)c1` are the same in MIC: 8 µg/mL (≈ 22.3 µM) for the first, 8 µg/mL (≈ 21.7 µM) for the second.

`Clc1ccc(-n2cc(CSc3nc4ccccc4s3)nn2)cc1` and `Fc1ccc(-n2cc(CSc3nc4ccccc4s3)nn2)cc1` cannot be ordered by MIC: less than 128 µg/mL for the first, less than 128 µg/mL for the second.

Compared with `Brc1ccc(-n2cc(CSc3nc4ccccc4s3)nn2)cc1`, `O=[N+]([O-])c1ccc(-n2cc(CSc3nc4ccccc4s3)nn2)cc1` is 2-fold lower in MIC: 16 µg/mL (≈ 39.7 µM) for the first, 8 µg/mL (≈ 21.7 µM) for the second.

`CCOc1ccc(-n2cc(CSc3nc4ccccc4s3)nn2)cc1` and `c1ccc(-n2cc(CSc3nc4ccccc4s3)nn2)cc1` cannot be ordered by MIC: less than 128 µg/mL for the first, less than 128 µg/mL for the second.

`c1cncc(-n2cc(CSc3nc4ccccc4s3)nn2)c1` and `CC1(C)OCC(Cn2cc(CSc3nc4ccccc4s3)nn2)O1` (stereo not drawn) cannot be ordered by MIC: 16 µg/mL (≈ 49.2 µM) for the first, less than 128 µg/mL for the second.

First: CC1(C)O[C@H]2OC(Cn3cc(CSc4nc5ccccc5s4)nn3)[C@@H]3OC(C)(C)O[C@@H]3[C@@H]2O1 (stereo partly drawn)
Second: O=C(CSc1nc2ccccc2s1)Nc1ccccn1
The MIC of the first is 8-fold lower: 8 µg/mL (≈ 16.3 µM) for the first, 64 µg/mL (≈ 212 µM) for the second.

`CN1CCN(C(=O)C(=O)c2c[nH]c3ccccc23)CC1` and `O=C(C(=O)N1CCSCC1)c1c[nH]c2ccccc12` cannot be ordered by MIC: less than 128 µg/mL for the first, less than 128 µg/mL for the second.

`O=C(NN1CCOCC1)C(=O)c1c[nH]c2ccccc12` and `O=C(C(=O)N1CCOCC1)c1c[nH]c2ccccc12` cannot be ordered by MIC: less than 128 µg/mL for the first, less than 128 µg/mL for the second.

`O=C(NNC(=O)c1ccncc1)C(=O)c1c[nH]c2ccccc12` and `O=C(CSc1nc2ccccc2s1)NNC(=O)c1ccncc1` cannot be ordered by MIC: 64 µg/mL (≈ 208 µM) for the first, less than 128 µg/mL for the second.

`CN1CCN(C(=O)CSc2nc3ccccc3s2)CC1` and `O=C(CSc1nc2ccccc2s1)NN1CCOCC1` cannot be ordered by MIC: less than 128 µg/mL for the first, less than 128 µg/mL for the second.

`O=C(CSc1nc2ccccc2s1)Nc1ccc(F)cc1` and `O=C(CSc1nc2ccccc2s1)Nc1ccc(Br)cc1` cannot be ordered by MIC: 64 µg/mL (≈ 201 µM) for the first, less than 128 µg/mL for the second.

`O=C(CSc1nc2ccccc2s1)NCc1ccc(F)cc1` and `NNC(=O)c1ccncc1` [ISONIAZID] cannot be ordered by MIC: less than 128 µg/mL for the first, 0.125 µg/mL (≈ 0.911 µM) for the second.

Work on `CO[C@H]1/C=C/O[C@@]2(C)Oc3c(C)c(O)c4c(O)c(c(/C=N/N5CCN(C)CC5)c(O)c4c3C2=O)NC(=O)/C(C)=C\C=C\[C@H](C)[C@H](O)[C@@H](C)[C@@H](O)[C@@H](C)[C@H](OC(C)=O)[C@@H]1C` [RIFAMPIN] yielded an MIC of 0.06 µg/mL (≈ 0.0729 µM).
